# Reference: ChEMBL document CHEMBL1833886, “Synthesis and evaluation of furoxan-based nitric oxide-releasing derivatives of tetrahydroisoquinoline as anticancer and multidrug resistance reversal agents” (Bioorg Med Chem Lett, 2011)
# Active and inactive are the calls of the source. The rule behind the calls is not given here.
# What was measured:
# [1] = Cytotoxicity against adriamycin-resistant human K562/A02 cells after 48 hrs by MTT assay; type: functional, cell-based; conditions: K562/A02, 48 h
# In short: (§1)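 K562 and adriamycin-selected K562/A02 cells in RPMI 1640 with 10% fetal calf serum, 37 °C, 5% CO2; kept drug-free >14 days before assay. Log-phase cells at 1 × 10⁵/mL in 96-well plates, exposed to a range of compound concentrations (DMSO stock, final DMSO ≤0.1%) for 48 h. MTT added during last 4 h, formazan in DMSO, read at 570 nm. Duplicate wells, ≥3 experiments. IC50 by Bliss method.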
# [2] = test system: K562; test: Cytotoxicity against human K562 cells after 48 hrs by MTT assay; type: functional, cell-based; conditions: K562, 48 h; in short: as §1
# [3] = test system: K562/A02; test: Reversal of P-gp-mediated multidrug-resistance in adriamycin-resistant human K562/A02 cells at 10 uM after 48 hrs by MTT assay relative to adriamycin; type: cell-based
# In short: (§2)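 Cells at 3 × 10⁴/well received graded adriamycin plus test compound (final 10 µM), 48 h at 37 °C, 5% CO2, then MTT read-out at 570 nm. Adriamycin IC50 by Bliss method. Fold reversal = IC50 of adriamycin alone / IC50 with modulator. Student's t test versus no modulator, P < 0.05.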
# [4] = test system: K562; test: Reversal of P-gp-mediated multidrug-resistance in human K562 cells at 10 uM after 48 hrs by MTT assay relative to adriamycin; type: cell-based; in short: as §2
# [5] = test system: K562/A02; test: Induction of NO production in adriamycin-resistant human K562/A02 cells at 10 uM after 24 hrs by Griess assay; type: functional, cell-based
# In short: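 K562/A02 cells (5 × 10⁶ per well) exposed in triplicate to 10 µM compound for 24 h, harvested and lysed. Lysates mixed with Griess reagent 30–300 min, absorbance at 570 nm. Nitrite/nitrate quantified against sodium nitrate standard curve; diluent-treated cells as background control. Mean SD of three separate experiments.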
# [6] = test system: K562/A02; test: Inhibition of P-gp-mediated rhodamine-123 uptake in adriamycin-resistant human K562/A02 cells assessed as rhodamine-123 accumulation at 10 uM after 60 mins by flow cytometry; type: cell-based
# In short: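 Rhodamine123 uptake in K562/A02 cells followed by fluorescence after treatment with 10 µM (final) modulator; verapamil group as reference, untreated control. Intracellular rhodamine123 read from a rhodamine123 standard curve, fluorescence taken as relative concentration. Student's t test, P < 0.05.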
Compound,IC50 [1] [µM],IC50 [2] [µM],fold change (FC) [3],fold change (FC) [4],Activity [5],inhibition [6]
COc1cccc2c1C(=O)c1c(O)c3c(c(O)c1C2=O)C[C@@](O)(C(=O)CO)C[C@@H]3O[C@H]1C[C@H](N)[C@H](O)[C@H](C)O1 [DOXORUBICIN],17.8,–,–,–,–,–
COc1cc2c(cc1OC)C(COc1ccccc1)N(C(=O)CCC(=O)OCCCCOc1no[n+]([O-])c1S(=O)(=O)c1ccccc1)CC2 (stereo not given),17.5,1.5,1.68,1.06,–,–
COc1cc2c(cc1OC)C(COc1ccccc1)N(C(=O)CCC(=O)OCCOc1no[n+]([O-])c1S(=O)(=O)c1ccccc1)CC2 (stereo not given),10.8,1.45,10.7,1.54,–,–
COc1ccc(CC2c3cc(OC)c(OC)cc3CCN2C(=O)CCC(=O)OCCCCOc2no[n+]([O-])c2S(=O)(=O)c2ccccc2)cc1OC (stereo not given),13,1.93,1.88,1.1,–,–
COc1cc2c(cc1OC)C(Cc1cccc3ccccc13)N(C(=O)CCC(=O)OCCCCCCOc1no[n+]([O-])c1S(=O)(=O)c1ccccc1)CC2 (stereo not given),12.3,1.6,5.05,1.35,–,–
COc1cc2c(cc1OC)CN(C(=O)CCC(=O)OCCOc1no[n+]([O-])c1S(=O)(=O)c1ccccc1)CC2,12.7,1.15,10.7,1.34,–,–
COc1cc2c(cc1OC)CN(C(=O)CCC(=O)OCCCCOc1no[n+]([O-])c1S(=O)(=O)c1ccccc1)CC2,11.8,1.56,1.85,1.5,–,–
COc1ccc(CC2c3cc(OC)c(OC)cc3CCN2C(=O)CCC(=O)OCC#CCOc2no[n+]([O-])c2S(=O)(=O)c2ccccc2)cc1OC (stereo not given),8.05,0.905,5.65,1.65,–,–
COc1cc2c(cc1OC)C(Cc1cccc3ccccc13)N(C(=O)CCC(=O)OCCCCOc1no[n+]([O-])c1S(=O)(=O)c1ccccc1)CC2 (stereo not given),12.2,1,17.4,1.47,Active,Active
COc1cc2c(cc1OC)C(COc1ccccc1)N(C(=O)CCC(=O)OCC#CCOc1no[n+]([O-])c1S(=O)(=O)c1ccccc1)CC2 (stereo not given),6.36,0.892,1.73,1.73,–,–
COc1ccc(CC2c3cc(OC)c(OC)cc3CCN2C(=O)CCC(=O)OCCOc2no[n+]([O-])c2S(=O)(=O)c2ccccc2)cc1OC (stereo not given),11.3,1.09,21.3,1.47,Active,Active
COc1ccc(CCN(C)CCCC(C#N)(c2ccc(OC)c(OC)c2)C(C)C)cc1OC (stereo not given),–,–,17.4,0.96,–,–
CCCCCCCCN/C(=N/C#N)N1CCc2cc(OC)c(OC)cc2C1Cc1ccc(OC)c(OC)c1 (stereo not given),> 500,–,–,–,inactive,–
COc1cc2c(cc1OC)CN(C(=O)CCC(=O)OCCCCCCOc1no[n+]([O-])c1S(=O)(=O)c1ccccc1)CC2,14.6,1.73,3.2,1.09,–,–
COc1cc2c(cc1OC)C(Cc1cccc3ccccc13)N(C(=O)CCC(=O)OCCOc1no[n+]([O-])c1S(=O)(=O)c1ccccc1)CC2 (stereo not given),9.98,1.03,2.02,1.59,–,–
COc1cc2c(cc1OC)C(Cc1cccc3ccccc13)N(C(=O)CCC(=O)OCC#CCOc1no[n+]([O-])c1S(=O)(=O)c1ccccc1)CC2 (stereo not given),7.5,0.875,32,1.86,Active,Active
COc1cc2c(cc1OC)CN(C(=O)CCC(=O)OCC#CCOc1no[n+]([O-])c1S(=O)(=O)c1ccccc1)CC2,8.08,0.901,10.1,1.65,–,–
COc1ccc(CC2c3cc(OC)c(OC)cc3CCN2C(=O)CCC(=O)OCCCCCCOc2no[n+]([O-])c2S(=O)(=O)c2ccccc2)cc1OC (stereo not given),12.5,1.65,1.96,1.35,–,–
COc1cc2c(cc1OC)C(COc1ccccc1)N(C(=O)CCC(=O)OCCCCCCOc1no[n+]([O-])c1S(=O)(=O)c1ccccc1)CC2 (stereo not given),13.5,1.79,3.15,1.2,–,–
